# From ChEMBL document CHEMBL1130056, “Novel and selective partial agonists of 5-HT3 receptors. 2. Synthesis and biological evaluation of piperazinopyridopyrrolopyrazines, piperazinopyrroloquinoxalines, and piperazinopyridopyrroloquinoxalines” (J Med Chem, 1997)
# What was measured:
# [1] = biological target: Serotonin 3 (5-HT3) receptor; experiment: Binding affinity against 5-hydroxytryptamine 3 receptor was measured using [3H]granisetron as radioligand; assay type: protein-complex assay
# [2] = biological target: 5-hydroxytryptamine receptor 1B (Rattus norvegicus, UniProt P28564); experiment: Binding affinity towards 5-hydroxytryptamine 1B receptor was measured using [3H]5-HT as radioligand
# Summary of the method: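 Rat frontal cortex and striatum membranes (0.8 mg protein/mL), 2 nM [3H]-5-OH-tryptamine, 1 μM spiperone, 50 nM mesulergine; 25 °C, 30 min; 50 mM Tris-HCl pH 7.4, 4 mM CaCl2, 10 μM pargyline. Nonspecific binding with 10 μM propranolol. Expressed as log IC50 ± SEM.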
# [3] = biological target: 5-hydroxytryptamine receptor 1D (Sus scrofa, UniProt P79400); experiment: Binding affinity against 5-hydroxytryptamine 1D receptor was measured using [3H]5-HT as radioligand
# Summary of the method: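 Pig frontal cortex and striatum membranes (0.8 mg protein/mL), 2 nM [3H]-5-OH-tryptamine with 1 μM spiperone and 50 nM mesulergine, 25 °C, 30 min, 50 mM Tris-HCl pH 7.4, 4 mM CaCl2, 10 μM pargyline. Nonspecific binding with 10 μM 5-HT. Expressed as log IC50 ± SEM.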
# [4] = biological target: 5-hydroxytryptamine receptor 2A (Bos taurus, UniProt Q75Z89); experiment: Binding affinity against 5-hydroxytryptamine 2A receptor was measured using [3H]ketanserin as radioligand
# Summary of the method: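 Bovine frontal cortex membranes (0.6 mg protein/mL) with 0.8 nM [3H]ketanserin and 100 nM WB4101, 37 °C for 30 min, in 50 mM Tris-HCl pH 7.4 plus 5 mM MgCl2, 10 mM NaCl, 0.5 mM EDTA, 10 μM pargyline. 10 μM spiperone defined nonspecific binding. Reported as log IC50 ± SEM.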
# [5] = biological target: 5-hydroxytryptamine receptor 1A (Bos taurus); experiment: Binding affinity against 5-hydroxytryptamine 1A receptor was measured using [3H]8-OH-DPAT as radioligand
# [6] = biological target: 5-hydroxytryptamine receptor 2C (Sus scrofa); experiment: Binding affinity against 5-Hydroxytryptamine 2C Receptor was measured using [3H]N-methyl-mesulergine as radioligand
# Rattus norvegicus [7] = experiment: In Vivo 5-HT3 agonist activity in the Von Bezold-Jarisch reflex decrease in heart rate in rats at 120 (ug/kg) dose.; assay type: functional
# Summary of the method: (§1)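 Fasted male Crl:CD(SD)BR rats (280–320 g) under urethane (1.25 g/kg ip); heart rate from cannulated carotid artery. Compound in saline given iv via jugular cannula. Read-out is fall in heart rate as percent of pre-treatment baseline.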
# Rattus norvegicus [8] = experiment: In Vivo 5-HT3 antagonist activity in the Von Bezold-Jarisch reflex in rats and percent inhibition of bradycardia induced by 5-HT was reported; assay type: functional; details: read-out: ID50 (the source's name)
# Summary of the method: (§2)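 Urethane-anesthetized (1.25 g/kg ip) fasted male Crl:CD(SD)BR rats; heart rate from carotid cannula. Compound in saline iv via jugular vein, usually 5 min before 5-HT bolus (30 μg/kg iv).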
# NG108-15 = experiment: In Vitro 5-HT3 agonist activity on the [14C]guanidinium accumulation in NG 108-15 cells.; assay type: functional, cell-based; details: Murinae
# Summary of the method: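 NG 108-15 cells grown 2 days, washed, then incubated 10 min at 37 °C in HEPES buffer pH 7.4 with 10 mM guanidinium chloride, 200–250 nCi [14C]guanidinium, 10 μM substance P and drug. After ice-cold choline wash, cells dissolved in NaOH and radioactivity counted. EC50 from triplicates per concentration; mean ± SEM of three determinations.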
# Rattus norvegicus [9] = experiment: In Vivo 5-HT3 antagonist activity in the Von Bezold-Jarisch reflex in rats after intravenous dose of 60 (ug/kg); assay type: functional; summary of the method: as §2
# Rattus norvegicus [10] = experiment: In Vivo 5-HT3 agonist activity in the Von Bezold-Jarisch reflex decrease in heart rate in rats at 60 (ug/kg) dose.; assay type: functional; summary of the method: as §1
# Rattus norvegicus [11] = experiment: In Vivo 5-HT3 antagonist activity in the Von Bezold-Jarisch reflex in rats after intravenous dose of 120 (ug/kg); assay type: functional; summary of the method: as §2
# Rattus norvegicus [12] = experiment: In Vivo 5-HT3 antagonist activity in the Von Bezold-Jarisch reflex in rats at intravenous dose of 60 (ug/kg); assay type: functional; summary of the method: as §2
# 5-hydroxytryptamine receptor 1B, sequence (P28564 whole entry): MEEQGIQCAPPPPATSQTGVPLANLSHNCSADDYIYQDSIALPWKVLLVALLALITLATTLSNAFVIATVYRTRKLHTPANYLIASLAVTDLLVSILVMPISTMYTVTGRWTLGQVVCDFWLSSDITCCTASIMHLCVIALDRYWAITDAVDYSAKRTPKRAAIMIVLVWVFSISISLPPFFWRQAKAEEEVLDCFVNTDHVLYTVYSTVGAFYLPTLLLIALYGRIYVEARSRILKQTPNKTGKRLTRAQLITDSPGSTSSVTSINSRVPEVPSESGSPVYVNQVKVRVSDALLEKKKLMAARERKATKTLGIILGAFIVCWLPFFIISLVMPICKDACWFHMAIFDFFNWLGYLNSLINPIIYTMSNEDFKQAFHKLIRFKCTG
# 5-hydroxytryptamine receptor 2A, sequence (Q75Z89 whole entry): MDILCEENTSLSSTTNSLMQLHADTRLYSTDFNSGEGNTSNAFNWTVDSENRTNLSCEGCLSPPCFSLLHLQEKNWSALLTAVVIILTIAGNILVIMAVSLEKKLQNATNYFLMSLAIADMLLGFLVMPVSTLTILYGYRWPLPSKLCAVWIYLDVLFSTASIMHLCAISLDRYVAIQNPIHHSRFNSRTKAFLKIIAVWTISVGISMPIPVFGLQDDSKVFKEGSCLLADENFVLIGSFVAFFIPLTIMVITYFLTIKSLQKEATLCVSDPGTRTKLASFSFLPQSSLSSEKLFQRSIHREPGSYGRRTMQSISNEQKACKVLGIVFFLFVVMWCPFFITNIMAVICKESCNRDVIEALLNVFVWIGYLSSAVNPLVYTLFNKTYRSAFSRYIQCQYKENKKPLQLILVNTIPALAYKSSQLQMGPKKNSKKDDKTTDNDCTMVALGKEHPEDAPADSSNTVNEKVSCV
# 5-hydroxytryptamine receptor 1D, sequence (P79400 whole entry): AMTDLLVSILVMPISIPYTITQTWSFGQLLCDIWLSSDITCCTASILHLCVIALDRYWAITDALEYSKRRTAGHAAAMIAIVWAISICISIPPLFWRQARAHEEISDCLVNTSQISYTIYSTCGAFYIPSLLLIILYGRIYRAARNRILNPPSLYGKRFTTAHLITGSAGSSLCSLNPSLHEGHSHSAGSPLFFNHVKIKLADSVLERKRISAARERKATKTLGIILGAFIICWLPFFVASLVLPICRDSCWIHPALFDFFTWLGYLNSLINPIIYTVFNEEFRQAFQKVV
-Log IC50 [1],IC50 [2] [µM],IC50 [3] [µM],IC50 [4] [µM],IC50 [5] [µM],IC50 [6] [µM],Structure (SMILES),also measured
5.88,,,,,,CN1CCN(c2nc3cc(C(F)(F)F)ccc3n3cccc23)CC1,
< 4,70.8,> 100,> 100,,,Cc1ccnc2c1nc(N1CCN(Cc3ccc(F)cc3)CC1)c1cccn12,
7.71,19.5,5.75,21.4,,,C=CCN1CCN(c2nc3ccc4ncccc4c3n3cccc23)CC1,
11.4,0.204,0.955,25.1,0.117,0.372,C=CCN1CCN(c2nc3cccnc3n3cccc23)CC1,
5.59,31.6,85.1,17,,,Fc1ccc(CN2CCN(Cc3nc4ccccc4n4cccc34)CC2)cc1,
9.54,19.1,> 100,> 100,,,Clc1ccc2c(c1)nc(N1CCN(Cc3ccccc3)CC1)c1cccn12,Inhibition (Rattus norvegicus [7]): 0%; ED50 (Rattus norvegicus [8]): 0.0312 mg/kg; EC50 (NG108-15): 0.052 µM
7.87,10,> 100,> 100,12.9,> 100,Cc1ccc2c(c1)nc(N1CCN(Cc3ccc(F)cc3)CC1)c1cccn12,
7.85,> 100,> 100,70.8,,,COc1ccc2nc(N3CCN(Cc4ccccc4)CC3)c3cccn3c2n1,
7.92,,,,,,c1cc2c(N3CCNCC3)nc3ccsc3n2c1,
7.71,> 100,> 100,> 100,40.7,> 100,Fc1ccc(CN2CCN(c3nc4cc(Cl)ccc4n4cccc34)CC2)cc1,
< 4,3.55,> 100,1.62,,,COc1ccc2c(c1)nc(N1CCN(CCCCn3cccn3)CC1)c1cccn12,
10.09,14.5,46.8,> 100,9.55,> 100,Clc1ccc2c(c1)nc(N1CCN(Cc3ccc4c(c3)OCO4)CC1)c1cccn12,
7.69,> 100,> 100,> 100,89.1,44.7,Clc1ccc2nc(N3CCN(Cc4ccccc4)CC3)c3cccn3c2c1,
9.1,49,> 100,45.7,,,c1cnc2c(c1)nc(N1CCN(Cc3ccc4c(c3)OCO4)CC1)c1cccn12,
5.89,77.6,> 100,> 100,,,Clc1ccc(CN2CCN(c3nc4cccnc4n4cccc34)CC2)c(Cl)c1,
7.51,97.7,> 100,> 100,,,c1ccc(CN2CCN(c3nc4ccc5ncccc5c4n4cccc34)CC2)cc1,
9.04,,,,,,C=CCN1CCN(c2nc3sccc3n3cccc23)CC1,

-Log IC50 [1],IC50 [2] [µM],IC50 [3] [µM],IC50 [4] [µM],IC50 [5] [µM],IC50 [6] [µM],Structure (SMILES),also measured
4.56,> 100,> 100,> 100,,,c1ccc(N2CCN(c3nc4cccnc4n4cccc34)CC2)cc1,
4.43,> 100,> 100,> 100,55,> 100,c1ccc(COc2ccc3nc(N4CCN(Cc5ccccc5)CC4)c4cccn4c3n2)cc1,
4.55,> 100,> 100,> 100,,,CCOC(=O)N1CCN(c2nc3cccnc3n3cccc23)CC1,
8.58,56.2,83.2,43.7,6.76,5.25,Fc1ccc(CN2CCN(c3nc4cccnc4n4cccc34)CC2)cc1,
8.93,> 100,,,,,Fc1ccc(CN2CCN(c3nc4sccc4n4cccc34)CC2)cc1,
6.93,> 100,> 100,> 100,56.2,> 100,COc1ccc2nc(N3CCN(Cc4ccc(F)cc4)CC3)c3cccn3c2n1,
7.55,58.9,39.8,20,,,c1cnc2ccc3nc(N4CCN(Cc5ccc6c(c5)OCO6)CC4)c4cccn4c3c2c1,
7.06,> 100,> 100,> 100,> 100,> 100,c1ccc(CN2CCN(c3ccc4nc(N5CCN(Cc6ccccc6)CC5)c5cccn5c4n3)CC2)cc1,
9.45,12.9,24,10.5,,,c1ccc(CN2CCN(c3nc4ccccc4n4cccc34)CC2)cc1,Inhibition (Rattus norvegicus [9]): 80%; EC50 (NG108-15): 0.018 µM; Inhibition (Rattus norvegicus [10]): 54%
8.83,0.151,1.7,14.5,,,c1cnc2c(c1)nc(N1CCNCC1)c1cccn12,
12.09,13.2,,15.1,,,c1ccc(CN2CCN(c3nc4cccnc4n4cccc34)CC2)cc1,Inhibition (Rattus norvegicus [7]): 59%; Inhibition (Rattus norvegicus [11]): 40%; EC50 (NG108-15): 0.032 µM
8.18,69.2,> 100,> 100,,,COc1ccc2c(c1)nc(N1CCN(Cc3ccc(F)cc3)CC1)c1cccn12,Inhibition (Rattus norvegicus [7]): 0%; ED50 (Rattus norvegicus [8]): 0.0754 mg/kg; EC50 (NG108-15): 0.104 µM
8.62,38,> 100,46.8,,,Fc1ccc(CN2CCN(c3nc4ccccc4n4cccc34)CC2)cc1,
5.52,43.7,> 100,51.3,50.1,57.5,Cc1ccnc2c1nc(N1CCN(Cc3ccccc3)CC1)c1cccn12,
8.85,,,,,,c1ccc(CN2CCN(c3nc4ccsc4n4cccc34)CC2)cc1,Inhibition (Rattus norvegicus [7]): 40%; Inhibition (Rattus norvegicus [12]): 42%; EC50 (NG108-15): 0.011 µM
9.01,0.245,0.955,7.94,0.0977,0.275,CN1CCN(c2nc3cccnc3n3cccc23)CC1,
,,,,,,NCCc1c[nH]c2ccc(O)cc12 [SEROTONIN],EC50 (NG108-15): 0.293 µM

Structure (SMILES),-Log IC50 [1],IC50 [2] [µM],IC50 [3] [µM],IC50 [4] [µM],IC50 [5] [µM],IC50 [6] [µM],also measured
c1ccc(CN2CCN(c3ncccc3-n3cccc3)CC2)cc1,7.34,26.3,11,7.41,,,
